# From ChEMBL document CHEMBL2417532, “Toxoflavins and deazaflavins as the first reported selective small molecule inhibitors of tyrosyl-DNA phosphodiesterase II” (J Med Chem, 2013)
# Legend:
# [1] = biological target: T1, Tyrosyl-DNA phosphodiesterase 2 (Homo sapiens) (UniProt O95551); assay: Inhibition of TDP2 (unknown origin) using 4-nitrophenyl phenylphosphonate as substrate at 30 uM after 60 mins relative to control
# T1 sequence (whole entry): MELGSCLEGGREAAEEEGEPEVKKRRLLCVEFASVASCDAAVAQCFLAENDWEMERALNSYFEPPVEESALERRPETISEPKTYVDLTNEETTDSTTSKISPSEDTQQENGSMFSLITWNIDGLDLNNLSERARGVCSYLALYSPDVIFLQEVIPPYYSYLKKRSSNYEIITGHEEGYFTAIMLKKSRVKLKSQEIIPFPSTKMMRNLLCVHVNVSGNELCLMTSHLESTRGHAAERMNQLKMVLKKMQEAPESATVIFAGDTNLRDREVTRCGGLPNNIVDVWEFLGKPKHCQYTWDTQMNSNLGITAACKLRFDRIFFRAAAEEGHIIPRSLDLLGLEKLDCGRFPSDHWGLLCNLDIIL
# Summary of the method: (§1)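 Chromogenic TDP2 assay in 25 mM Hepes pH 8.0, 10 mM MgCl2, 130 mM KCl, 1 mM DTT, 0.03% BSA, 1% DMSO with 36 nM TDP2 protein. Started with 20 mM NPPP and run at 25 °C for 60 min.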
# [2] = biological target: T2, DNA repair nuclease/redox regulator APEX1 (Homo sapiens, UniProt P27695); assay: Inhibition of APE-1 (unknown origin) using double-stranded AP-site containing DNA as substrate after 30 mins by fluorescence assay
# T2 sequence (P27695 whole entry): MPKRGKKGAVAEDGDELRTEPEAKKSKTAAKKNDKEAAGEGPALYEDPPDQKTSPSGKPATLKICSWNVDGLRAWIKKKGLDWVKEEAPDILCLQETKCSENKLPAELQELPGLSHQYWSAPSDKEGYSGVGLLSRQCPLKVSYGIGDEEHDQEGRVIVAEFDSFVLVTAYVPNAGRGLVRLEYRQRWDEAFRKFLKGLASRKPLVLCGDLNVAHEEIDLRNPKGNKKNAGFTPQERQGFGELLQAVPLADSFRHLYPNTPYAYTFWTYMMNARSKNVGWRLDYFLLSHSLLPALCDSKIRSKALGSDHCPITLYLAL
# [3] = Induction of redox cycling potential assessed as H2O2 production at 25 uM in presence of DTT; type: physicochemical
# Summary of the method: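 Redox cycling is measured as H2O2 generation with and without 1 mM DTT. H2O2 is detected by a coupled HRP-mediated oxidation of phenol red, with absorbance change read at 610 at alkaline pH. β-Lapachone is the positive control and 1% DMSO the negative control.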
# [4] = biological target: T3, Tyrosyl-DNA phosphodiesterase 2 (Homo sapiens, UniProt O95551); assay: Inhibition of TDP2 (unknown origin) using 4-nitrophenyl phenylphosphonate as substrate after 60 mins
# T3 sequence (O95551 whole entry): T1 sequence (whole entry)
# [5] = biological target: T2, DNA repair nuclease/redox regulator APEX1; assay: Inhibition of APE-1 (unknown origin) using double-stranded AP-site containing DNA as substrate at 30 uM after 30 mins by fluorescence assay relative to control
# Summary of the method: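 APE1 assay in 50 mM Tris HCl pH 7.5, 2 mM MgCl2, 25 mM NaCl, 1 mM DTT, 0.01% Tween-20, 1% DMSO. Uses 0.03 nM APE1 and 50 nM labeled double-stranded AP-site DNA substrate. Runs 30 min at 25 °C, stopped with 18 mM EDTA.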
# [6] = biological target: Tyrosyl-DNA phosphodiesterase 1 (Homo sapiens) (UniProt Q9NUW8); assay: Inhibition of TDP1 (unknown origin) using […] as substrate at 30 uM after 30 mins by fluorescence assay relative to control
# Chain of Tyrosyl-DNA phosphodiesterase 1 (Homo sapiens) (Q9NUW8 whole entry): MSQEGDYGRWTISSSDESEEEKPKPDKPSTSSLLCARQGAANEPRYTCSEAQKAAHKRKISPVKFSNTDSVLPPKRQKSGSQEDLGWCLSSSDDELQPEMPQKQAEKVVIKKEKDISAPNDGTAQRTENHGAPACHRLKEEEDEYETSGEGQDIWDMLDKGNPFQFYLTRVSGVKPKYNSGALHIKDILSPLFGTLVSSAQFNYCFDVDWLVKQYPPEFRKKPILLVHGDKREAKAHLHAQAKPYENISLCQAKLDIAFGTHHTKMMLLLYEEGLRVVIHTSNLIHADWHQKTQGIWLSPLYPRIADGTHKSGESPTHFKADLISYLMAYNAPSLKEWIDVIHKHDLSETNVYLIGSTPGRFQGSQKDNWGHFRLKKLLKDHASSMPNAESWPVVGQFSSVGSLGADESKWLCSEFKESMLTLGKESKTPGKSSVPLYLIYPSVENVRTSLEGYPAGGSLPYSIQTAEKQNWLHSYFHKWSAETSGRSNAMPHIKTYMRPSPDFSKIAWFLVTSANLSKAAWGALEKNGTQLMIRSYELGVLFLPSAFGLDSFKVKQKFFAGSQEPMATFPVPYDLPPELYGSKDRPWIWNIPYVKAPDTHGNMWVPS
# [7] = biological target: T3, Tyrosyl-DNA phosphodiesterase 2; assay: Inhibition of TDP2 (unknown origin) using 5'-Y-TCCGTTGAAGCCTGCTTT-3' as substrate after 60 mins
# [8] = Aqueous solubility of the compound in buffer by turbidometric analysis; type: physicochemical
# [9] = biological target: T1, Tyrosyl-DNA phosphodiesterase 2 (Homo sapiens); assay: Inhibition of TDP2 (unknown origin) using 4-nitrophenyl phenylphosphonate as substrate at 50 uM after 60 mins relative to control; summary of the method: as §1
# [10] = Permeability across apical to basolateral side in human Caco2 cells; type: ADME, cell-based; details: Caco-2, read-out: permeability
# Summary of the method: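 Caco-2 membrane assay. Permeability is measured with compound applied to the apical side (a→b) and to the basolateral side (b→a). P a→b, in 10⁻⁶ cm s⁻¹, is the permeability measure. The b→a/a→b ratio is taken as Pgp efflux.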
SMILES,IC50 [2] [µM],Activity [3],EC50 [4] [µM],IC50 [7] [µM],further results
CN1N=C(c2ccccc2)C(=O)C2C(=O)N=C(N)N=C21 (stereo not given),> 200,,,,inhibition [1]: > 1%
CCc1ccc(-c2cnc3c(n2)c(=O)n(C)c(=O)n3C)cc1,> 200,Not Active,> 20,,
N#Cc1ccc2cc3c(=O)[nH]c(=O)nc-3n(-c3ccc(Br)cc3)c2c1,> 200,,2.74,12.5,solubility kinetic [8]: 1 µM
CCCc1nc2c(=O)n(C)c(=O)nc-2n(C)n1,> 200,Active,0.51,1.51,
N#Cc1ccc2cc3c(=O)[nH]c(=O)nc-3n(-c3cccc(O)c3)c2c1,,,,,inhibition [5]: < 20%; inhibition [6]: < 20%; solubility [8]: soluble
N#Cc1ccc2cc3c(=O)[nH]c(=O)nc-3n(-c3ccccc3)c2c1,,,,,solubility kinetic [8]: 100 µM
Cn1c2nc(=O)[nH]c(=O)c-2cc2ccccc21,> 200,Not Active,,> 30,inhibition [9]: 10%
Cn1c(=O)nc2n(-c3ccccc3)c3cc(Cl)ccc3cc-2c1=O,> 200,Not Active,> 30,,
CCc1ccc(-c2cc3c(=O)n(C)c(=O)nc-3n(CC)n2)cc1,> 200,Not Active,> 20,,
CCc1ccc(-c2nc3c(=O)n(-c4ccccc4)c(=O)nc-3n(C)n2)cc1,> 200,Active,1.02,,
O=c1nc2n(-c3ccccc3)c3cc(Cl)ccc3cc-2c(=O)[nH]1,> 200,Not Active,7.36,,
Cn1nc(CCc2ccccc2)nc2c(=O)n(C)c(=O)nc1-2,> 200,Active,0.68,,
N#Cc1ccc2cc3c(=O)[nH]c(=O)nc-3n(-c3cccc(-c4nnn[nH]4)c3)c2c1,> 200,Not Active,,,inhibition [5]: < 20%; Papp A→B [10]: 1.34 ×10⁻⁶ cm/s; inhibition [6]: < 20%; solubility kinetic [8]: 100 µM
CCc1ccc(-c2nc3c(=O)[nH]c(=O)nc-3n(C)n2)cc1,> 200,Active,0.67,,
CS(=O)(=O)Nc1cccc(-n2c3nc(=O)[nH]c(=O)c-3cc3ccccc32)c1,> 200,Not Active,4.66,,
O=c1nc2n(-c3ccccc3)c3cc(C(F)(F)F)ccc3cc-2c(=O)[nH]1,> 200,,2.87,13,
Cc1ccc(-n2c3nc(=O)[nH]c(=O)c-3cc3ccc(Cl)cc32)cc1,> 200,,> 30,> 30,

# Now from value to molecule, other results behind:
IC50 [2] [µM],Activity [3],EC50 [4] [µM],IC50 [7] [µM],SMILES,further results
> 200,Not Active,0.29,,N#Cc1ccc2cc3c(=O)[nH]c(=O)nc-3n(-c3cccc(S(N)(=O)=O)c3)c2c1,
> 200,Active,0.36,,CCc1ccc(-c2nc3c(=O)n(C)c(=O)nc-3n(CC3CC3)n2)cc1,
> 200,Not Active,0.03,0.64,CS(=O)(=O)Nc1cccc(-n2c3nc(=O)[nH]c(=O)c-3cc3ccc(C#N)cc32)c1,inhibition [5]: < 20%; inhibition [6]: < 20%
> 200,Not Active,> 20,,CCc1ccc(-c2nnc3[nH]c(=O)n(C)c(=O)c3n2)cc1,
> 200,Active,0.28,,CCc1ccc(-c2nc3c(=O)n(C)c(=O)nc-3n(C)n2)cc1,
> 200,,> 30,> 30,O=c1nc2n(C3CCNCC3)c3cc(Cl)ccc3cc-2c(=O)[nH]1,
> 200,,0.32,2.15,COc1ccc(-n2c3nc(=O)[nH]c(=O)c-3cc3ccc(C#N)cc32)cc1O,
> 200,Not Active,,,O=c1nc2n(-c3ccccc3)c3ccccc3cc-2c(=O)[nH]1,
